Assay outcomes from PubChem BioAssay.
In the library only some 12% were active in any assay of this set; here they are far more common.
PKD1 inh – PKD1 (human) kinase inhibition; 200,000 compounds, 0.056% hits; inhibition, % (no concentration beside the values); Q15139; PKD1 kinase fluorescence polarization assay; AID 797
Target sequence (Q15139 whole entry, looked up): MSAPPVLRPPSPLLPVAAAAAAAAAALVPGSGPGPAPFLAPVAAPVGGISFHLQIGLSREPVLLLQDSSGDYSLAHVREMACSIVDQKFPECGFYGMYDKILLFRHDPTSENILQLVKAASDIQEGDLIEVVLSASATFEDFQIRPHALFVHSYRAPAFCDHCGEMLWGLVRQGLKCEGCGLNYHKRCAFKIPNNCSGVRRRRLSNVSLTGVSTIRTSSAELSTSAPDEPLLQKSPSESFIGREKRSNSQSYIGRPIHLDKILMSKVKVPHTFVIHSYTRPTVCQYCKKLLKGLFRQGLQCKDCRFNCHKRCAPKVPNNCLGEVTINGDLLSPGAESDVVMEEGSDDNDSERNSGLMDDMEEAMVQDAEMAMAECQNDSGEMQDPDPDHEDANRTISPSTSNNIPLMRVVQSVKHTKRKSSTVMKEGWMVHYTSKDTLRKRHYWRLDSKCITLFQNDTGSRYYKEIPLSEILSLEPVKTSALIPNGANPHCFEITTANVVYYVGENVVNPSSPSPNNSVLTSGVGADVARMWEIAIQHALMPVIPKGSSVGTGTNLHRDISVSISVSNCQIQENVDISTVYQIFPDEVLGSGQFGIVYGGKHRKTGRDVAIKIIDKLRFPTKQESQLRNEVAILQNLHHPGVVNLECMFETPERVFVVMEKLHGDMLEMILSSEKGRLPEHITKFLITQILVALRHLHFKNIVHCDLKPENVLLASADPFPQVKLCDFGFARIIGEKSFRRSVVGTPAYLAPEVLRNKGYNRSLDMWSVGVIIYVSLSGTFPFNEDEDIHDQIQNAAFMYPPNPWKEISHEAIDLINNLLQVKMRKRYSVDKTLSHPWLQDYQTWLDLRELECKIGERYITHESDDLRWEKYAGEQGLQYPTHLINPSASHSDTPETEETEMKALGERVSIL
Lmaj promast – Leishmania major promastigote growth inhibition | inhibition, % at 10 µM | 200,000 compounds, 9% hits | Leishmania major promastigotes, resazurin fluorescence viability;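 also: promastigotes grown with compound for 44 hours at 28 °C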
Wee1 stabilizer – inhibitors of human Wee1 degradation; HeLa Luc-Wee1K328M stability, luciferase luminescence; 100% = proteasome inhibitor MG132 effect; reporter increase, % at 5 µM; 220,000 compounds, 1.2% hits; AID 1321;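 active = activation above the mean of all tested compounds plus 3 SD, set per screening run, cut at about 8.8% in these data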;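 also: cells exposed to compound for 20 h before luminescence read; 0% = DMSO alone and 100% = MG132 at 30 µM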
CHOP inhibitor – inhibitors of CHOP induction in ER stress response | CHO-K1 CHOP-promoter luciferase, tunicamycin-induced, 15-18 h | inhibition, % at 10 µM | 220,000 compounds, 3.8% hits;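 active = compounds that reduced the stress-induced luciferase reporter signal by more than about 70% of percent inhibition, limit read from the data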;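 also: 0% = tunicamycin plus vehicle and 100% = wells without tunicamycin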
Rad51 HR inh – blocks human Rad51 in homologous recombination | Q06609 | hRad51 DNA strand exchange, fluorescence dequenching | inhibition, % at 10 µM | 200,000 compounds, 0.085% hits;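 active = inhibition above 40% at the single screening dose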;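 also: 0% = DMSO control wells and 100% = blanks with heterologous ssDNA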
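Test system: preformed human Rad51 ssDNA filaments; also added: Donor/quencher-labelled 47-bp dsDNA substrate; doses: 10 µM final, single point; times: 37 °C 15-min filament assembly, 30-min compound preincubation, 15-min exchange; detection: FRET fluorescence dequenching, excitation 485 nm, emission 520 nm; read-out basis: Fluorescence-based percent inhibition, control- and blank-normalised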
Arbovirus anti – arbovirus infection inhibition | arbovirus infection cell-based antiviral screen | inhibition, % at 10 µM | 200,000 compounds, 0.37% hits; in the data active = inhibition above about 30%
The depositor's hits bear a star. Rule as the data show it, unless noted: active = inhibition above about 50%; inactive = the rest.

What do the screens show for `c1ccc(Nc2nc(N3CCNCC3)nc(N3CCOCC3)n2)cc1`?
PKD1 inh: 0; Lmaj promast: 3; Wee1 stabilizer: 1; CHOP inhibitor: 25; Rad51 HR inh: -8; Arbovirus anti: -6

What do the screens show for `Cc1nn(-c2ccccc2)c(Cl)c1C(=O)NC1CCCCC1`?
PKD1 inh: -3; Lmaj promast: -5; Wee1 stabilizer: -1; CHOP inhibitor: 3; Rad51 HR inh: 15; Arbovirus anti: 1

Results for Cc1nnn(C23CC4CC(CC(CC(=O)Nc5cccc(F)c5)(C4)C2)C3)n1 ?
PKD1 inh: 2; Lmaj promast: 15; Wee1 stabilizer: -3; CHOP inhibitor: -5; Rad51 HR inh: 0; Arbovirus anti: 1

What do the screens show for `C=CCOc1ccc(C2C(C#N)=C(N)N(Nc3ccccc3)C3=C2C(=O)CC(C)(C)C3)cc1OC` (stereo not drawn)?
PKD1 inh: 7; Lmaj promast: 89*; Wee1 stabilizer: 5; CHOP inhibitor: 10; Rad51 HR inh: 2; Arbovirus anti: -5

What do the screens show for `Cn1c(=NC(=O)CCl)sc2ccccc21`?
PKD1 inh: 0; Lmaj promast: 84*; Wee1 stabilizer: -2; Rad51 HR inh: 6; Arbovirus anti: -34

What do the screens show for `CC(Oc1ccc(Cl)cc1Cl)C(=O)Nc1ccncc1` (stereo not drawn)?
PKD1 inh: -9; Lmaj promast: 3; Wee1 stabilizer: -1; Rad51 HR inh: 2; Arbovirus anti: -1

Results for CCOc1ccccc1N(CC(=O)NCCSc1ccccc1)S(C)(=O)=O ?
PKD1 inh: -10; Lmaj promast: -4; Wee1 stabilizer: 9.1*; CHOP inhibitor: 13; Rad51 HR inh: 4; Arbovirus anti: -3

What do the screens show for `C/C(=N\N(c1ccccc1)c1ccccc1)c1ccco1`?
PKD1 inh: 8; Lmaj promast: 2; Wee1 stabilizer: 0; CHOP inhibitor: 63; Rad51 HR inh: 18; Arbovirus anti: 1

Results for O=C(O)CN(C1CCCCC1)S(=O)(=O)c1ccc(F)cc1 ?
PKD1 inh: -3; Lmaj promast: -3; Wee1 stabilizer: 1; CHOP inhibitor: 6; Rad51 HR inh: 13; Arbovirus anti: 7

What do the screens show for `O=C(CSc1nnc(-c2ccc(F)cc2)o1)NC1CCCCC1`?
PKD1 inh: -2; Lmaj promast: -10; Wee1 stabilizer: 10*; CHOP inhibitor: 48; Rad51 HR inh: -4; Arbovirus anti: 0

Results for Clc1ccc(OCCOCCOc2cccc3cccnc23)c(Br)c1 ?
PKD1 inh: 5; Lmaj promast: -5; Wee1 stabilizer: 2; CHOP inhibitor: 30; Arbovirus anti: -4

Results for CCn1c(SCC(=O)NCc2ccccc2)nnc1-c1ccccc1O ?
PKD1 inh: 4; Lmaj promast: -2; Wee1 stabilizer: -2; CHOP inhibitor: 82*; Rad51 HR inh: 8; Arbovirus anti: -3

Results for CCOc1cc(NC(=S)NC)c(OCC)cc1NC(=O)c1ccco1 ?
PKD1 inh: 2; Lmaj promast: 44; Wee1 stabilizer: 0; CHOP inhibitor: 9; Arbovirus anti: -7

Results for CCc1ccc(C(=O)NN(C(=O)c2ccc(CC)cc2)C(C)(C)C)cc1 ?
PKD1 inh: -8; Lmaj promast: 98*; Wee1 stabilizer: 1; CHOP inhibitor: 32; Rad51 HR inh: 2; Arbovirus anti: -5

How did CCc1ccn2cc(-c3cc(-c4ccccc4)no3)nc2c1 do in these assays?
Wee1 stabilizer: -4; CHOP inhibitor: 77*; Rad51 HR inh: 10

Results for O=C(COc1ccc(/C=C\[N+](=O)[O-])cc1)N1CCOCC1 ?
PKD1 inh: -6; Lmaj promast: 25; Wee1 stabilizer: -2; CHOP inhibitor: 85*; Rad51 HR inh: -1; Arbovirus anti: -2

What do the screens show for `O=C(N/N=C/c1ccncc1)c1nn(Cc2ccccc2)c(=O)c2ccccc12`?
PKD1 inh: -3; Lmaj promast: 12; Wee1 stabilizer: 0; CHOP inhibitor: 23; Rad51 HR inh: 0; Arbovirus anti: 3

How did O=C(CO/N=C/c1ccc(Cl)cc1Cl)NNC(=O)c1cccc(Cl)c1 do in these assays?
Wee1 stabilizer: -4; CHOP inhibitor: 74*; Rad51 HR inh: 21
